Experiments:
Assay type in all cases: functional
OVCAR-3 = assay: Antitumor activity against human OVCAR-3 cells at 10 uM after 48 hrs by sulforhodamine B assay relative to control; details: OVCAR-3, 48 h, values are per cent of control
Method in brief: (§1)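 NCI panel lines were grown in RPMI-1640 with 5% FBS and 2 mM L-glutamine and seeded at 5000–40,000 cells/well according to doubling time. After 24 h at 37 °C, 5% CO2, one dose from a DMSO stock was added for 48 h. Cells were TCA-fixed (10% final adherent, 16% suspension), SRB-stained and read at 515 nm. Percent growth is relative to untreated control.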

COLO 205 = assay: Antitumor activity against human COLO205 cells at 10 uM after 48 hrs by sulforhodamine B assay relative to control; details: COLO 205, 48 h, values are per cent of control
Method in brief: (§2)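 Single-dose screen in a 55-line panel. Cells in RPMI-1640 with 5% FBS and 2 mM glutamine were preincubated for 24 h, then exposed to compound (DMSO stock diluted in medium) for 48 h at 37 °C with 5% CO2. Cells were fixed with cold TCA, stained with 0.4% SRB in 1% acetic acid, and dye was solubilized in 10 mM Tris base and read at 515 nm. Growth is given as percent of untreated control.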

TK-10 = assay: Antitumor activity against human TK10 cells at 10 uM after 48 hrs by sulforhodamine B assay relative to control; details: TK-10, 48 h, values are per cent of control
Method in brief: (§3)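 NCI panel line grown in RPMI-1640 with 5% FBS and 2 mM L-glutamine, plated at 5000–40,000 cells/well, 24 h preincubation. Single final 10 µM from DMSO stock, 48 h at 37 °C, 5% CO2. TCA fixation (10% adherent, 16% suspension), SRB stain, absorbance 515 nm. Percent growth relative to untreated control.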

BT-549 = assay: Antitumor activity against human BT549 cells at 10 uM after 48 hrs by sulforhodamine B assay relative to control; details: BT-549, 48 h, values are per cent of control; method in brief: as §2
A549 = assay: Antitumor activity against human A549 cells at 10 uM after 48 hrs by sulforhodamine B assay relative to control; details: A549, 48 h, values are per cent of control; method in brief: as §2
SF-295 = assay: Antitumor activity against human SF295 cells at 10 uM after 48 hrs by sulforhodamine B assay relative to control; details: SF-295, 48 h, values are per cent of control; method in brief: as §1
SF-268 = assay: Antitumor activity against human SF268 cells after 48 hrs by sulforhodamine B assay; details: SF-268, 48 h
Method in brief: (§4)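 Cells were cultured in RPMI-1640 (5% FBS, 2 mM L-glutamine), pre-incubated for 24 h with time-zero plates TCA-fixed, then exposed for 48 h to five serial dilutions. The SRB read-out at 515 nm used time-zero, control and test absorbances. GI50 solves [(Ti−Tz)/(C−Tz)]×100 = 50 (net protein increase). TGI is the concentration giving 100% growth inhibition.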

NCI-H322M = assay: Antitumor activity against human NCI-H322M cells at 10 uM after 48 hrs by sulforhodamine B assay relative to control; details: values are per cent of control; method in brief: as §1
OVCAR-8 = assay: Antitumor activity against human OVCAR8 cells at 10 uM after 48 hrs by sulforhodamine B assay relative to control; details: OVCAR-8, 48 h, values are per cent of control; method in brief: as §1
NCI-H522 [1] = assay: Antitumor activity against human NCI-H522 cells after 48 hrs by sulforhodamine B assay; details: NCI-H522, 48 h; method in brief: as §4
NCI-H23 = assay: Antitumor activity against human NCI-H23 cells at 10 uM after 48 hrs by sulforhodamine B assay relative to control; details: NCI-H23, 48 h, values are per cent of control; method in brief: as §1
NCI-H522 [2] = assay: Antitumor activity against human NCI-H522 cells at 10 uM after 48 hrs by sulforhodamine B assay relative to control; details: NCI-H522, 48 h, values are per cent of control; method in brief: as §1
SK-MEL-28 = assay: Antitumor activity against human SK-MEL-28 cells at 10 uM after 48 hrs by sulforhodamine B assay relative to control; details: SK-MEL-28, 48 h, values are per cent of control; method in brief: as §1
IGROV-1 = assay: Antitumor activity against human IGROV1 cells at 10 uM after 48 hrs by sulforhodamine B assay relative to control; details: IGROV-1, 48 h, values are per cent of control; method in brief: as §2
NCI/ADR-RES = assay: Antitumor activity against human NCI/ADR-RES cells at 10 uM after 48 hrs by sulforhodamine B assay relative to control; details: values are per cent of control; method in brief: as §1
U-251 = assay: Antitumor activity against human U251 cells at 10 uM after 48 hrs by sulforhodamine B assay relative to control; details: U-251, 48 h, values are per cent of control; method in brief: as §3
OVCAR-5 = assay: Antitumor activity against human OVCAR5 cells at 10 uM after 48 hrs by sulforhodamine B assay relative to control; details: OVCAR-5, 48 h, values are per cent of control; method in brief: as §1
SR = assay: Antitumor activity against human SR cells at 10 uM after 48 hrs by sulforhodamine B assay relative to control; details: values are per cent of control; method in brief: as §3
Malme-3M = assay: Antitumor activity against human MALME-3M cells at 10 uM after 48 hrs by sulforhodamine B assay relative to control; details: values are per cent of control; method in brief: as §2
UACC-62 = assay: Antitumor activity against human UACC62 cells at 10 uM after 48 hrs by sulforhodamine B assay relative to control; details: UACC-62, 48 h, values are per cent of control; method in brief: as §3
LOX IMVI = assay: Antitumor activity against human LOXIMVI cells at 10 uM after 48 hrs by sulforhodamine B assay relative to control; details: values are per cent of control; method in brief: as §2
[3] = Antitumor activity against human Hs 578T cells at 10 uM after 48 hrs by sulforhodamine B assay relative to control; details: values are per cent of control; method in brief: as §2
PC-3 = assay: Antitumor activity against human PC3 cells at 10 uM after 48 hrs by sulforhodamine B assay relative to control; details: PC-3, 48 h, values are per cent of control; method in brief: as §1
M14 = assay: Antitumor activity against human M14 cells at 10 uM after 48 hrs by sulforhodamine B assay relative to control; details: M14, 48 h, values are per cent of control; method in brief: as §2
SK-MEL-5 = assay: Antitumor activity against human SK-MEL-5 cells at 10 uM after 48 hrs by sulforhodamine B assay relative to control; details: SK-MEL-5, 48 h, values are per cent of control; method in brief: as §1
MCF7 = assay: Antitumor activity against human MCF7 cells at 10 uM after 48 hrs by sulforhodamine B assay relative to control; details: MCF7, 48 h, values are per cent of control; method in brief: as §2
CCRF-CEM = assay: Antitumor activity against human CCRF-CEM cells at 10 uM after 48 hrs by sulforhodamine B assay relative to control; details: values are per cent of control; method in brief: as §2
HOP-92 = assay: Antitumor activity against human HOP92 cells at 10 uM after 48 hrs by sulforhodamine B assay relative to control; details: HOP-92, 48 h, values are per cent of control; method in brief: as §2

| SMILES | growth, % of control at 10 µM (OVCAR-3) [%] | growth, % of control at 10 µM (COLO 205) [%] | growth, % of control at 10 µM (TK-10) [%] | growth, % of control at 10 µM (BT-549) [%] | growth, % of control at 10 µM (A549) [%] | growth, % of control at 10 µM (SF-295) [%] | growth, % of control at 10 µM (NCI-H322M) [%] | growth, % of control at 10 µM (OVCAR-8) [%] | growth, % of control at 10 µM (NCI-H23) [%] | growth, % of control at 10 µM (NCI-H522 [2]) [%] | growth, % of control at 10 µM (SK-MEL-28) [%] | growth, % of control at 10 µM (IGROV-1) [%] | growth, % of control at 10 µM (NCI/ADR-RES) [%] | growth, % of control at 10 µM (U-251) [%] | growth, % of control at 10 µM (OVCAR-5) [%] | growth, % of control at 10 µM (SR) [%] | growth, % of control at 10 µM (Malme-3M) [%] | growth, % of control at 10 µM (UACC-62) [%] | growth, % of control at 10 µM (LOX IMVI) [%] | growth, % of control at 10 µM [3] [%] | further results |
| --- | --- | --- | --- | --- | --- | --- | --- | --- | --- | --- | --- | --- | --- | --- | --- | --- | --- | --- | --- | --- | --- |
| COc1ccc(NC(=O)Nc2ccccc2OCCCOc2ccccc2NC(=O)Nc2ccc(OC)cc2)cc1 | -11.4 | 18.6 | 22 | 81.2 | -80 | 49 | 82.4 | -65.3 | 2.8 | 63.7 | 45.7 | 4.9 | 59.8 | -50.9 | 46 | -39.7 | 55.1 | 3.9 | 23.7 | 46.4 | GI50 (SF-268): 7.3 µM; TGI (SF-268): > 100 µM; GI50 (NCI-H522 [1]): > 100 µM; TGI (NCI-H522 [1]): > 100 µM; growth, % of control at 10 µM (PC-3): -36.5%; growth, % of control at 10 µM (M14): 61.4%; growth, % of control at 10 µM (SK-MEL-5): 48.7%; growth, % of control at 10 µM (MCF7): 28.2%; growth, % of control at 10 µM (CCRF-CEM): -7.12% |
| O=C(Nc1ccc(Cl)cc1)Nc1ccc(OCCCOc2ccc(NC(=O)Nc3ccc(Cl)cc3)cc2)cc1 | 112 | 166 | 129 | 102 | 107 | 97.3 | 102 | 64.1 | 96.5 | 91.6 | 111 | 85.1 | 99.8 | 103 | 94.6 | 88.7 | 101 | 98.9 | 98.1 | 85.4 | growth, % of control at 10 µM (PC-3): 93%; growth, % of control at 10 µM (M14): 96.7%; growth, % of control at 10 µM (HOP-92): 181%; growth, % of control at 10 µM (SK-MEL-5): > 100%; growth, % of control at 10 µM (MCF7): 103%; growth, % of control at 10 µM (CCRF-CEM): 157% |

Reference: ChEMBL document CHEMBL1287652, “QSAR modeling, synthesis and bioassay of diverse leukemia RPMI-8226 cell line active agents” (2010)
